Source: PubChem (several laboratories)
Yeast lifespan up – compounds extending yeast replicative lifespan, primary screen, S. cerevisiae, OD615; inhibition of the nicotinamide effect, % at 10 µM; S. cerevisiae growth with nicotinamide; deaD strain in restrictive glucose medium; 130,000 tested, 0.68% active;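 active means inhibition above a set limit, placed 3 SD over the median of all compounds, cut at about 26% in these data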;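 further: 0% = nicotinamide-treated wells and 100% = cells grown without nicotinamide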
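assay system = DeaD-strain S. cerevisiae | buffer or medium = restrictive glucose medium | reagent = 1.5 mM nicotinamide | compound = 10 µM single point, 0.25% DMSO | incubation = 48 h compound exposure at 30 °C, humidified | signal = OD615 measurement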
BB579 growth dn – growth inhibitors of yeast BB579 in restrictive medium, primary screen, yeast lifespan-shortening project, S. cerevisiae; 140,000 tested, 0.51% active; inhibition, % at 10 µM; OD615, 48 h;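 active means inhibition above a set limit, 3 SD over the mean compound inhibition, cut at about 44% in these data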
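Material: Saccharomyces cerevisiae DeaD strain BB579, replicative lifespan model yeast; buffer or medium: CSMM-D restrictive synthetic medium containing dextrose (glucose); compound: 10 µM single dose, DMSO 0.25%; timing: 48 h compound exposure at 30 °C after 4 h preincubation; signal: turbidity as optical density at 615 nm; benchmarks: positive control amphotericin B 10 µg/mL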
Measles CPE – compounds protecting cells from measles virus cytopathic effect, primary screen, measles RdRp inhibitor project, single point, MLSMR library, absorbance. Measles virus-infected cells, CPE protection. protection (pct of control), % at 4 µM. 140,000 tested, 1.5% active; in the data active means protection mostly above about 24%, no sharp cut-off; inactive means mostly below about 26%
RAM network inh – inhibitors of the yeast RAM network, primary screen, dse1pr::URA3 reporter, 5-FOA selection; S. cerevisiae dse1pr::URA3 reporter, 5-FOA growth OD615, 2 d; analog-sensitive cbk1-as2 kinase mutant strain; 190,000 tested, 1.8% active; inhibition, % at 50 µM; AID 868, 2007;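 active means inhibition above a set limit, 3 SD over mean compound inhibition, cut at about 8.4% in these data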;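 further: 0% = DMSO-only wells with no growth and 100% = 10 µM 1-NA-PP1 full growth; inhibition rescues growth on 5-FOA so higher OD means more RAM inhibition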
* = called active by the depositor; . = no result shown; + = active, no number. An excerpt weighted towards active compounds, which were near 3.8% of everything screened.

SMILES	Yeast lifespan up	BB579 growth dn	Measles CPE	RAM network inh
CC(C)(C)NC(=O)CCCSc1nc2ccccc2s1	.	.	.	1
CCSc1nnc(NC(=O)COc2ccc(Cl)cc2)s1	.	.	.	2
CCOc1cccc2cc(C(N)=O)c(=NCc3ccccc3)oc12	-26	-13	4	1
Cc1ccc(Cn2ccc(NC(=O)c3noc4c3CCCCC4)n2)cc1	-14	1	62*	2
Cn1c(Sc2ccc(Cl)cc2)c(C=O)c2ccccc21	-15	-20	6	9.8*
CCN1CCN(S(=O)(=O)CC2(C)C3CCC2(C)C(=O)C3Br)CC1 (stereo not drawn)	.	.	.	-1
O=C(O)C1C2C=CC(O2)C1C(=O)NC1CCCc2ccccc21 (stereo not drawn)	-12	77*	9	0
CCC(CC)NC(=O)CCCSc1nc2ccccc2[nH]1	.	.	.	2
Cc1ccc(C(=O)Oc2ccccc2N2C(=O)C3C4CCC(C4)C3C2=O)cc1 (stereo not drawn)	8	-34	4	1
CCN(CC)CCCNc1oc(-c2ccc(OC)c(OC)c2)nc1C#N	6	-4	45*	1
O=C(COC(=O)c1cc([N+](=O)[O-])ccc1NCCO)c1ccc(Cl)cc1	-7	-27	13	1
Cc1ccc(Cn2c(C)cc3c(c2=O)C(c2cccs2)C(C#N)=C(N)O3)cc1 (stereo not drawn)	-4	-42	5	8.7*
O=C(CCCOc1ccccc1)Nc1ccc(Cl)cn1	.	.	.	2
Clc1ccc(Oc2nc(N3CCOCC3)nc(N3CCOCC3)n2)cc1	-11	-30	34*	1
COc1cccc(-n2c(Cc3cc(=O)[nH]c(=O)[nH]3)nnc2SCC(=O)NC2CCCC2)c1	-5	-7	50*	1
Cc1cccc(NC(=O)CSc2nnc(-c3cnccn3)n2Cc2ccco2)c1	-16	-17	23	9.9*
CCCC(C)NC(=O)COc1ccc(Sc2ccc(OCC(=O)NC(C)CCC)cc2)cc1 (stereo not drawn)	7	-54	21	10*
O=C(O)c1cc(-c2ccc(Cl)cc2)n[nH]1	-6	-68	35*	1
Cc1noc(C)c1COC(=O)CNC(=O)c1ccc(Cl)cc1	.	.	.	0
COc1ccc(CN2CCNC(=O)C2CC(=O)NCc2cn3ccc(C)cc3n2)c(OC)c1 (stereo not drawn)	.	.	.	2
Cc1ccc(NC(=O)CSc2nnc(C(F)(F)F)n2C)cc1[N+](=O)[O-]	0	-5	25	-1
Cc1cc(N2C(=O)CC(Cc3ccccc3)C2=O)no1 (stereo not drawn)	+	-9	11	4
Cc1c(Br)cc(C(=O)NCc2ccco2)c(C)c1C	13	-11	103*	2
CCOC(=O)c1cn(-c2ccc(F)c(F)c2F)c2c(F)c(F)c(F)cc2c1=O	-8	-40	7	3
COC(=O)c1cn(CC(=O)N2CCCCCC2)c2ccccc12	-26	-28	4	0
SMILES	Yeast lifespan up	BB579 growth dn	Measles CPE	RAM network inh
Cc1ccc(-c2nnn(CC(=O)Nc3ccccc3-c3ccccc3)n2)c(-n2cnnn2)c1	-3	-12	42*	4
Cc1noc(NS(=O)(=O)c2ccc(N/C=C/C(=O)c3ccc(F)cc3)cc2)c1C	.	.	.	11*
O=c1cc(/N=C/c2coc3c(ccc4ccccc43)c2=O)[nH]c(=S)[nH]1	4	-36	14	11*
O=C(Oc1c(Cl)cc(Cl)c2cccnc12)c1cccs1	.	99*	6	0
COc1cc(C2C(N3C(=O)c4ccccc4C3=O)C(=O)N2c2cccc(C)c2)cc(OC)c1OC (stereo not drawn)	4	-29	7	5
CCN=C1SC(CC(=O)NC(C)c2ccccc2)C(=O)N1CC (stereo not drawn)	.	.	.	1
CCOc1ccc(C2=Nc3ccc(Br)cc3C(c3ccc(N4CCOCC4)cc3)=NN2)cc1	0	-25	10	10*
O=S(=O)(NCc1ccccc1)c1cccc2cccnc12	-6	-32	43*	1
COC(=O)c1ccc(CSc2cc(C)c3cc(C)cc(C)c3n2)o1	.	.	.	8
O=C(COc1ccc(F)cc1)NCC1CCCO1 (stereo not drawn)	-2	-33	43*	0
O=[N+]([O-])c1cc2oc3c(c2c(C=NCc2ccncc2)c1O)CCCC3	67*	9	14	0
O=C(Nc1ccccc1N1CCN(C(=O)c2ccccc2)CC1)c1cc2ccccc2o1	4	-32	11	8.5*
